Variants at the floor of the assay were thinned out.
B1: tRNA (parent)
chain: GUUCCGUUGGCGUAAUGGUAACGCGUCUCCCUCCUAAGGAGAAGACUGCGGGUUCGAGUCCCGUACGGAACG

Variants of: B1
Assay: yeast fitness relative to wild type (ratio to wild type); higher = fitter; tRNA-Arg(CCU), competitive growth, 37 C, YPD
In short: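 For this measurement, the tRNA-Arg(CCU) gene was varied by chemical synthesis at a 3% per-site mutation rate across 69 sites, and each variant was placed at the native genomic locus in Saccharomyces cerevisiae. The pooled strains went through a 24-hour competition in YPD at 37°C in six parallel replicates, with amplicons from start and end populations read by 100-nucleotide paired-end sequencing. Darwinian fitness relative to wild type followed from the change in each genotype's frequency. Genotypes needed ≥ 100 starting reads, and estimates < 0.5 were set to 0.5.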

Variant | yeast fitness
C4A A20G | 0.859
U3C C61U G67A | 0.567
C4A C11U U32A G38C U47A U53G | 0.56
C4A A15G G17A C33U G39C C55A G67C | ≤ 0.5
U3C G12A G50A | 0.662
C4A G17A C27G G63A | ≤ 0.5
U3C G17A | 0.831
C4A C55U | 0.943
C4A C55G | 0.55
C4A C22G C55G G63C | ≤ 0.5
C4A C27A C62A | ≤ 0.5
U3C C27G C33A | 0.655
C4A G17A G51C | ≤ 0.5
C4A A15G C62U | 0.594
C4A G9A C22A C27G U54A | ≤ 0.5
C4A C29U C33A A36C A42C A45G | ≤ 0.5
U3G C30U G48C A65U G68C | ≤ 0.5
C4A A14G U26A | ≤ 0.5
U3G C29A U53A | ≤ 0.5
C4A C5U C22U C34A | 0.576
C4A C27U U28G C33G A36G | 0.533
C4A G17U C46A | 0.645
C4A C5G C22U | ≤ 0.5
U3G G44A G67C | ≤ 0.5

Variant | yeast fitness
C4A A36C | 0.686
C4A C30A A40G G48A | ≤ 0.5
U3C U13A | 0.983
U3C U13G | 1.04
U3G U59C | 0.888
U3C U26C | 0.886
U3G G48A U53G | ≤ 0.5
U3C C31U A57G | 0.778
C4A A65U | 0.719
C4A A65G | 0.946
U3G G44A C66U | 0.582
U3C C31U A36U G39C | ≤ 0.5
C4A A14U A20C U28G G67A A70G | ≤ 0.5
C4A G10A G50A | ≤ 0.5
C4A C31U G44A A45U | 0.574
U3G G6A U8C | ≤ 0.5
U3C G6C A14U A20G G25A G38A U47A C60G A70G | ≤ 0.5
U3G C4U C30U C33G C55U G68U | ≤ 0.5
C4A A15G C22U A36U C60A | ≤ 0.5
U3C G12A A57C C61A A69C | ≤ 0.5
C4A A20U U28A C31U C55G A57C | ≤ 0.5
C4A C5U C30U A45G | 0.516
C4A A15G G17A | 0.724
C4A C27G A42G U53A | ≤ 0.5

Variant | yeast fitness
C4A C22G C29U U35C | ≤ 0.5
C4A G17C | 0.629
C4A C33U | 0.754
U3C U19A U28A C60G | ≤ 0.5
C4A C27U U28G C33G A36G G50C C66U | ≤ 0.5
U3C U19A A57G | 0.624
C4A G12C | 0.679
U3C G48A G67C | 0.653
U3C G25C C49U | 0.758
C4A C5U C22U C34A C62G | ≤ 0.5
C4A A14U A20C U28G G58C C61A | ≤ 0.5
U3G U8C C62U | 0.525
U3G A15G C34A A70G | 0.555
C4A C5U C34U U64G | 0.576
U3G C5G A20C C61U | ≤ 0.5
C4A C5G A57U G68U | 0.575
U3G C5G G10A C30G C31G C49A C60U G67A | ≤ 0.5
U3C G23A C27G C33A | ≤ 0.5
U3G A20C G44C C61U | 0.606
U3C G9A A15U C30A A42G | 0.506
U3C U19A C22U G63A | ≤ 0.5
C4A C24G U32C C62U A69C | ≤ 0.5
U3C C49A | 0.599
U3C C31U G52A | 0.671

Variant | yeast fitness
C4A C5G U53A | ≤ 0.5
C4A C34A C62G | ≤ 0.5
U3C C31U A42G U54A | ≤ 0.5
U3G U13C C33G | ≤ 0.5
U3G C24A C30U | ≤ 0.5
C4A G39C G44C G52C | 0.685
U3G C4G A70C | ≤ 0.5
C4A A42G C60G | 0.53
C4A A36C A57G A65U | ≤ 0.5
C4A C24G C30U A45G | 0.523
U3G A14G | 0.907
C4A C31G C62G G68C | ≤ 0.5
C4A A40C | 0.812
C4A A40U | 0.94
C4A G18C A43C C62G A65C C66A | ≤ 0.5
C4A C60U | 0.825
U3C C27U G50A | 0.648
C4A G23C C24U A65G | 0.556
U3C G10C C27U C66U | ≤ 0.5
U3G C4G C22U C29U G52C G63A G67U A70C | ≤ 0.5
C4A C33A C60A | ≤ 0.5
U3C C55U A65G | 0.514
U3C C31A C49G A70C | ≤ 0.5
C4A C5U C22U C34A C61G | ≤ 0.5

Variant | yeast fitness
U3C G56A U59C | 0.768
U3G C31U C49U | 0.681
U3C C31U A70U | 0.865
U3C C62U | 0.904
U3G U32C | 0.86
C4A C27U A42U C62U | ≤ 0.5
C4A C11A C33G | 0.544
C4A A15U G18C C55U G56C G67A | ≤ 0.5
C4A A20C C29A | ≤ 0.5
U3G A36G G52A C66A A69U | ≤ 0.5
C4A A14U C34G A65U | ≤ 0.5
C4A G12C U19C C24G A43U C61A | 0.502
C4A G6A G67U | ≤ 0.5
U3G C30G A40C C46U | 0.57
U3G C5A C34A | ≤ 0.5
C4A C11U A21U G23A | ≤ 0.5
U3G C11U G67A | 0.564
C4A C29G G50A | ≤ 0.5
U3G A43G G56A | 0.601
C4A A20C C27U | 0.636
C4A C29A | 0.637
U3C C27G A45C | ≤ 0.5
C4A C22U C24A C29A A36C | 0.518
C4A C49G G63C | 0.9

Variant | yeast fitness
U3G U13C A14U C61G C62U | ≤ 0.5
U3G C55U | 0.784
U3C U59A C61G | 0.587
C4A C11U A45U C66U | ≤ 0.5
C4A C22U U54A | 0.685
C4A C11G U13G G25A C62U G63A | ≤ 0.5
U3G U54G A57C | ≤ 0.5
C4A C22A C55U | ≤ 0.5
U3C G25C G38A A42C G52A C62U | ≤ 0.5
C4A A36G C55A C61U | ≤ 0.5
U3C U8A A15C | ≤ 0.5
C4A A14C A21G C29A C34U A69U | ≤ 0.5
C4A G17A C62A | ≤ 0.5
U3C U13C C24U G52A G68U | ≤ 0.5
C4A G9C C30A G39A C61G | ≤ 0.5
C4A A20G G58A A70C | 1.02
U3C U28C | 1.08
U3G U19A G51A C66G | ≤ 0.5
U3C G23C C30A G38C | ≤ 0.5
U3C C29G G44C C49G A57C | ≤ 0.5
C4A | 0.998
C4A C31G A45G G50C | 0.576
C4A C29G A37C U54A | ≤ 0.5
C4A C22U C33G A45C U47C U53G A69C | ≤ 0.5

Variant | yeast fitness
C4A C27G G52A | 0.713
U3C G9A U13G U26C | ≤ 0.5
C4A G17A G41A U54A A57C | ≤ 0.5
U3G U28A C33U A36G C66A | ≤ 0.5
U3G U7C G18A C30G G41U C49G | ≤ 0.5
C4A C24A G51C | 0.595
U3C U7A G25A A42U U64A | ≤ 0.5
C4A C11U U32A G38C C55U G58A G67A | ≤ 0.5
U3G C11G A15C C60U | ≤ 0.5
U3C G38C A40G | 0.501
U3G C5U | 0.724
C4A G23A U28A G48A A70C | ≤ 0.5
U3G G63A | 0.849
U3G A43U U54A A57C | 0.588
U3C C66U | 0.904
U3C C66A | 0.711
C4A C24U C46U C55A C66U | ≤ 0.5
U3C U16G C29U C46U G67C A69U | ≤ 0.5
U3G G17C G18C C22A C60A C66U | ≤ 0.5
C4A G18C C33U U59A | ≤ 0.5
C4A A14U C34G C55U A65C | ≤ 0.5
U3C C46A | 0.912
U3C C46G | 0.912

Source: the RNAGym collection of RNA variant scans (doi:10.1126/science.aae0568)
